Four compounds from ChEMBL document CHEMBL1148976, “Hypoxia-inducible factor-1 activation by (-)-epicatechin gallate: potential adverse effects of cancer chemoprevention with high-dose green tea extracts” (J Nat Prod, 2004) can be followed below.

Active and inactive are the calls of the source. The rule behind the calls is not given here.

By inhibition is commonly meant the relative decrease from the control value, in per cent. The low end stands for little suppression, the high end for strong suppression.

The test system of series [1] is T47D. Nature of the series: Induction of HIF1 activation in human T47D cells under normoxic condition at 100 uM in presence of 100 uM iron(2). In kind it is cell-based. Put shortly:
(§1)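 T47D cells transiently co-transfected by electroporation with pTK-HRE3-luc (50 μg mL−1) and pRL-TK (5 μg mL−1). Read-out is dual luciferase, with firefly normalized to Renilla. Incubation runs 16 h under normoxia. Iron salt or ascorbate is added with test compound (100 μM). Data come from one representative experiment in quadruplicate, mean ± SD, p <0.05 versus control.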

For series [2], the system named is T47D. Nature of the series: Induction of HIF1 activation in human T47D cells under normoxic condition at 100 uM in presence of 300 uM iron(2). The format is cell-based. Put shortly:
as §1

In series [3] the target is Hypoxia-inducible factor 1-alpha (Homo sapiens) (UniProt Q16665). Put plainly: Induction of HIF1alpha protein in human T47D cells under normoxic condition at 100 uM after 4 hrs by Western blot analysis in presence of 100 uM iron(2). The format is cell-based. Put shortly:
(§2)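 T47D cells (10 million per 100 mm plate, 10% FBS DMEM/F12) are plated and left overnight. Test compound, with or without iron salt, ascorbate or Trolox, is added for 30 min at 37 °C. Cells then stand 4 h under normoxia (5% CO2:95% air) or hypoxia (5% CO2:1% O2:94% N2). Nuclear extracts are probed for HIF-1α and HIF-1β by Western blot.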
For orientation: In western blotting, separated proteins are transferred to a membrane and probed.

Series [4] relates to T47D. Put plainly: Induction of HIF1 activation in human T47D cells expressing pTK-HRE-luc gene under normoxic condition at 100 uM after 16 hrs by luciferase reporter assay relative to control. In kind it is cell-based. An outline of the steps: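 T47D cells transiently co-transfected by electroporation with pTK-HRE3-luc (50 μg mL−1) and pRL-TK (5 μg mL−1). Compound at 100 μM under normoxia (5% CO2:95% air, 37 °C) for 16 h. Dual luciferase read-out, firefly normalized to Renilla, expressed as fold over control. pGL3-Control transfected cells run as counter-check.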
In general terms: A reporter such as luciferase makes a cellular process visible.

The subject of series [5] is T47D. Put plainly: Induction of CDKN1A mRNA expression in human T47D cells under normoxic condition at 100 uM after 16 hrs by RT-PCR. The format is functional, cell-based. Put shortly:
(§3)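 T47D cells, pretreated 30 min, then 16 h under normoxia or hypoxia (1% O2). Total RNA extracted immediately after treatment, checked by absorbance and agarose gel. Target mRNA measured by quantitative real-time RT-PCR, normalized to 18S rRNA, relative expression by ΔΔCT method. Mean ± SD from one representative experiment in triplicate.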

In series [6] the target is Hypoxia-inducible factor 1-alpha (Homo sapiens) (UniProt Q16665). Nature of the series: Induction of HIF1alpha protein in human T47D cells under normoxic condition at 100 uM after 4 hrs by Western blot analysis in presence of trolox. In kind it is cell-based. An outline of the steps:
as §2

Series [7] concerns the target Hypoxia inducible factors; HIF-1-alpha, HIF-2-alpha (Homo sapiens) (UniProt Q16665+Q99814). Nature of the series: Inhibition of hypoxia-induced HIF1 activation in human T47D cells expressing pTK-HRE-luc gene at 100 uM by luciferase reporter assay. The format is cell-based. Put shortly: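 T47D cells co-transfected by electroporation with pTK-HRE3-luc and pRL-TK. Compound at 100 μM, then hypoxia (1% O2). Dual luciferase read-out, firefly normalized to Renilla. Value is % inhibition of hypoxic HIF-1 activation. pGL3-Control reporter cells used as specificity control.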

Series [8] has as its target Hypoxia-inducible factor 1-alpha (Homo sapiens) (UniProt Q16665). Put plainly: Induction of HIF1alpha protein in human T47D cells under normoxic condition at 100 uM after 4 hrs by Western blot analysis in presence of ascorbate. In kind it is cell-based. An outline of the steps:
as §2

Series [9] concerns T47D. Nature of the series: Induction of HIF1 activation in human T47D cells under normoxic condition at 100 uM in presence of 50 uM iron(3). The format is cell-based. Put shortly: as §1
The subject of series [10] is T47D. Put plainly: Increase in HIF1alpha mRNA expression in human T47D cells under normoxic condition at 100 uM after 16 hrs by RT-PCR. In kind it is functional, cell-based. An outline of the steps:
as §3

Series [11] deals with T47D. Nature of the series: Induction of HIF1 activation in human T47D cells under normoxic condition at 100 uM in presence of 150 uM iron(3). The format is cell-based. An outline of the steps: as §1
For series [12], the system named is T47D. Nature of the series: Inhibition of hypoxia-induced GLUT1 mRNA expression in human T47D cells at 100 uM after 16 hrs by RT-PCR. In kind it is functional, cell-based. An outline of the steps: as §3
In series [13] the target is Hypoxia-inducible factor 1-alpha (Homo sapiens) (UniProt Q16665). Put plainly: Inhibition of hypoxia-induced increase in HIF1alpha protein in human T47D cells at 100 uM after 4 hrs by Western blot analysis. The format is cell-based. Put shortly: as §2
Chain of Hypoxia-inducible factor 1-alpha (Homo sapiens) (Q16665 whole entry, looked up): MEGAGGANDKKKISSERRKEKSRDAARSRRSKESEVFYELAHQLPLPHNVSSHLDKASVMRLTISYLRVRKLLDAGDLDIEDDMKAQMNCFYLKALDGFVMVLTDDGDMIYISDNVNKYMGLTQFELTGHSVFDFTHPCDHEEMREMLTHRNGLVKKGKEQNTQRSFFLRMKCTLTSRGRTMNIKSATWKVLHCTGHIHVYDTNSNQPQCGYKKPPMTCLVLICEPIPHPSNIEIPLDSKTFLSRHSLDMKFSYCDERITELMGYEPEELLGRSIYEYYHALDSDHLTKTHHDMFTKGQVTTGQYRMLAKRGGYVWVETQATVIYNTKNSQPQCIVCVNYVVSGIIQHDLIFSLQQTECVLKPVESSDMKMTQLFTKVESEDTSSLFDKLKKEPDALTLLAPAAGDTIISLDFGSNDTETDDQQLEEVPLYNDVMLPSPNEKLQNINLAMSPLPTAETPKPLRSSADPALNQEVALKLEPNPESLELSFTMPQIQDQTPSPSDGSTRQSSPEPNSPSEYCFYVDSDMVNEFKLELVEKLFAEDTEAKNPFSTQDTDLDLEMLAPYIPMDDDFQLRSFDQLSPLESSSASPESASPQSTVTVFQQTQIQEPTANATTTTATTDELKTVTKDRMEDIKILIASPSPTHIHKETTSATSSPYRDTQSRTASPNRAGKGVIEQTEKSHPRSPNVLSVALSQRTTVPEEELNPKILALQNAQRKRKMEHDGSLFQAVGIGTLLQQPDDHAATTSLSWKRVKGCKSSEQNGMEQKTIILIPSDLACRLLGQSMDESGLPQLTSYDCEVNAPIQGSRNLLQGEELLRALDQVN
Series [14] has as its system T47D. Put plainly: Inhibition of hypoxia-induced VEGF mRNA expression in human T47D cells at 100 uM after 16 hrs by RT-PCR. The format is functional, cell-based. Put shortly: as §3
The subject of series [15] is T47D. Nature of the series: Induction of GLUT1 mRNA expression in human T47D cells under normoxic condition at 100 uM after 16 hrs by RT-PCR. In kind it is functional, cell-based. Put shortly: as §3
Series [16] deals with T47D. Nature of the series: Induction of HIF1 activation in human T47D cells under normoxic condition at 100 uM by luciferase reporter gene assay in presence of ascorbate. The format is cell-based. An outline of the steps:
as §1

The target of series [17] is Aryl hydrocarbon receptor nuclear translocator (Homo sapiens) (UniProt P27540). Put plainly: Induction of HIF1beta protein in human T47D cells under normoxic condition at 100 uM after 4 hrs by Western blot analysis in presence of 150 uM iron(3). In kind it is cell-based. An outline of the steps:
as §2

Series [18] has as its system T47D. Put plainly: Decrease in hypoxia-induced HIF1alpha mRNA expression in human T47D cells at 100 uM after 16 hrs by RT-PCR. In kind it is functional, cell-based. An outline of the steps:
as §3

Series [19] concerns the target Hypoxia-inducible factor 1-alpha (Homo sapiens) (UniProt Q16665). Nature of the series: Induction of HIF1alpha protein in human T47D cells under normoxic condition at 100 uM after 4 hrs by Western blot analysis. In kind it is cell-based. Put shortly: as §2
Series [20] has the same target. Put plainly: Induction of HIF1alpha protein in human T47D cells under normoxic condition at 100 uM after 4 hrs by Western blot analysis in presence of 150 uM iron(3). The format is cell-based. An outline of the steps:
as §2

Series [21] addresses Aryl hydrocarbon receptor nuclear translocator (Homo sapiens) (UniProt P27540). Put plainly: Induction of HIF1beta protein in human T47D cells under normoxic condition at 100 uM after 4 hrs by Western blot analysis. The format is cell-based. An outline of the steps: as §2
Series [22] has as its system T47D. Nature of the series: Induction of VEGF mRNA expression in human T47D cells under normoxic condition at 100 uM after 16 hrs by RT-PCR. The format is functional, cell-based. Put shortly:
as §3

In series [23] the target is Aryl hydrocarbon receptor nuclear translocator (Homo sapiens) (UniProt P27540). Nature of the series: Induction of HIF1beta protein in human T47D cells under normoxic condition at 100 uM after 4 hrs by Western blot analysis in presence of 300 uM iron(2). In kind it is cell-based. An outline of the steps:
as §2

Series [24] has the same target. Nature of the series: Induction of HIF1beta protein in human T47D cells under normoxic condition at 100 uM after 4 hrs by Western blot analysis in presence of ascorbate. In kind it is cell-based. Put shortly:
as §2

For series [25], the target named is Hypoxia-inducible factor 1-alpha (Homo sapiens) (UniProt Q16665). Put plainly: Induction of HIF1alpha protein in human T47D cells under normoxic condition at 100 uM after 4 hrs by Western blot analysis in presence of 300 uM iron(2). In kind it is cell-based. An outline of the steps: as §2
Series [26] can be described thus: Chemical stability in DMEM/F12 medium in presence of fetal calf serum. Particulars: cattle. The format is physicochemical. An outline of the steps: (§4)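 Compound added at 100 μM final in serum-free DMEM/F12 with Pen/Strep to medium with 5% FBS, with or without T47D cells, 30 min, then hypoxia (1% O2) 16 h. Other samples: cell-free medium with or without antibiotics. Conditioned medium extracted; normal-phase TLC on silica gel G with UV254 indicator, UV254 quenching read-out. Extraction control: compound mixed with medium immediately before extraction.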

Series [27] in a line: Aqueous stability of the compound. In kind it is physicochemical. Particulars: buffer. Put shortly: as §4

Chain of Aryl hydrocarbon receptor nuclear translocator (Homo sapiens) (P27540 whole entry): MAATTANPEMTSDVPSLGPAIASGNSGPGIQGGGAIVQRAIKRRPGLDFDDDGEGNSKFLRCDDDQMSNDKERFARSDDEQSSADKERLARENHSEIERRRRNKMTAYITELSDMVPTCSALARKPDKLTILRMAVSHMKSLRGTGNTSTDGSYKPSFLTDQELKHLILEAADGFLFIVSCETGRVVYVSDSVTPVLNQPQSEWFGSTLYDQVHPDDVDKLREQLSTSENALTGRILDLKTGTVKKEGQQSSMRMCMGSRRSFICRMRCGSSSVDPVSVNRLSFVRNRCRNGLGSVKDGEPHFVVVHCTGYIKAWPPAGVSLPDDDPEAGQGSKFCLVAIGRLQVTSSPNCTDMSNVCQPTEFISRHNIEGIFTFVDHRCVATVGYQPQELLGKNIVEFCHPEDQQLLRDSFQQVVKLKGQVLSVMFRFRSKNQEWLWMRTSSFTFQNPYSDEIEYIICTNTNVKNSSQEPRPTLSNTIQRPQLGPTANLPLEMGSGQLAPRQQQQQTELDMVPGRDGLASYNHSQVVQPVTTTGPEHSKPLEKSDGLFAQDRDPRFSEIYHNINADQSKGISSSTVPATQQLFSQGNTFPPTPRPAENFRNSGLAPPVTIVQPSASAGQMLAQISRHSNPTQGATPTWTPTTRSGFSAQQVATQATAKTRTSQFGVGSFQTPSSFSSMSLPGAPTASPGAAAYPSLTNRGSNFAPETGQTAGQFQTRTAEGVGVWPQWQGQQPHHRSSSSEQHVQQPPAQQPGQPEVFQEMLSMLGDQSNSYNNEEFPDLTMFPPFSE

Consider `CC(=O)N(O)CCCCCNC(=O)CCC(=O)N(O)CCCCCNC(=O)CCC(=O)N(O)CCCCCN`, for which the outcome with T47D [1] and in the series on T47D [2] was inactive.
For the compound `O=C(O[C@@H]1Cc2c(O)cc(O)cc2O[C@@H]1c1ccc(O)c(O)c1)c1cc(O)c(O)c(O)c1`, the outcome (in [3]; in series [8]; in the series on T47D [9]; in the series with T47D [10]; in the series on T47D [11]; in the series on T47D [12]) was inactive. Also, the outcome (in the series with T47D [14]; in the series on T47D [16]; in the series on T47D [18]; in the series with T47D [2]; in series [20]; in [21]) was inactive. The outcome in [25] was inactive. Also, the fold change (FC) in the series with T47D [4] came out at 16.8. In addition, the outcome (with T47D [5]; in [6]; in series [13]; in the series with T47D [15]; in series [17]; in [19]) was Active. Also, the outcome (in the series on T47D [22]; in series [23]; in series [24]) was Active. This compound also came in with an inhibition in series [7] of 79%.
Consider `O=C(O[C@@H]1Cc2c(O)cc(O)cc2O[C@@H]1c1cc(O)c(O)c(O)c1)c1cc(O)c(O)c(O)c1` [EPIGALOCATECHIN GALLATE], for which, in the series with T47D [4], the fold change (FC) turned out to be 3.6. Also, the Stability result in series [26] and in series [27] was “Unstable” in each case. Besides, in [7], the result was inactive.
Turning to `Cc1c(C)c2c(c(C)c1O)CCC(C)(C(=O)O)O2` (configuration not stated), the result in [19] and in [21] was inactive.
